The record followed here is ChEMBL document CHEMBL4316631, “Anti-inflammatory Potential of Saponins from Aster tataricus via NF-κB/MAPK Activation” (J Nat Prod, 2019).

Bounds are passed on as bounds.

For series [1], the system named is RAW264.7. Put plainly: Anti-inflammatory activity in mouse RAW264.7 cells assessed as inhibition of LPS-induced nitric oxide production preincubated for 30 mins followed by LPS-stimulation and measured after 24 hrs by Griess assay. The series is classed as functional, cell-based. Put shortly:
(§1)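 RAW 264.7 macrophages stimulated with LPS; NO release quantified. Single-point screen at 50 μM; IC50 derived by nonlinear regression of sigmoidal dose–response curve, reported with 95% confidence intervals. Dexamethasone as positive control.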

Series [2] deals with RAW264.7. Put plainly: Cytotoxicity against mouse RAW264.7 cells assessed as reduction in cell viability at >50 uM measured after 24 hrs by MTT assay. In kind it is cell-based. To be noted: raw264.7, 24 h.
Series [3] concerns RAW264.7. The series can be described thus: Anti-inflammatory activity in mouse RAW264.7 cells assessed as inhibition of LPS-induced nitric oxide production at 50 uM preincubated for 30 mins followed by LPS-stimulation and measured after 24 hrs by Griess assay relative to control. In kind it is functional. Put shortly:
as §1
On the technique in general: The Griess reaction detects nitrite, a stable product of nitric oxide.

In the case of `CC1(C)CC[C@]2(C(=O)O)[C@H](O)C[C@]3(C)C(=CC[C@@H]4[C@@]5(C)C[C@H](O)[C@H](O[C@@H]6O[C@H](CO[C@@H]7OC[C@H](O)[C@H](O)[C@H]7O)[C@@H](O)[C@H](O)[C@H]6O)C(C)(C)[C@@H]5CC[C@]43C)[C@@H]2C1`, the IC50 in series [1] was > 50000 nM. In series [2], the Activity entry is recorded as “Non-Toxic”. Taken in the same sequence, the figures for `CC1(C)CC[C@]2(C(=O)O[C@@H]3OC[C@@H](O)[C@H](O)[C@H]3O)[C@H](O)C[C@]3(C)C(=CC[C@@H]4[C@@]5(C)C[C@H](O)[C@H](O[C@@H]6O[C@H](CO[C@@H]7OC[C@H](O)[C@H](O)[C@H]7O)[C@@H](O)[C@H](O)[C@H]6O)C(C)(C)[C@@H]5CC[C@]43C)[C@@H]2C1` were > 50000 nM and “Non-Toxic”. With `C[C@@H]1O[C@@H](O[C@H]2[C@H](OC(=O)[C@]34CCC(C)(C)C[C@H]3C3=CC[C@@H]5[C@@]6(C)CC[C@H](O[C@@H]7O[C@H](CO[C@@H]8OC[C@H](O)[C@H](O)[C@H]8O)[C@@H](O)[C@H](O)[C@H]7O)C(C)(C)[C@@H]6CC[C@@]5(C)[C@]3(C)C[C@H]4O)OC[C@@H](O)[C@@H]2O)[C@H](O)[C@H](O)[C@H]1O[C@@H]1OC[C@H](O)[C@H](O[C@@H]2OC[C@@H](O)[C@H](O)[C@H]2O)[C@H]1O`, in series [3], the inhibition at 50 µM is > 50%. The 50% inhibitory concentration (IC50) in series [1] is 2100 nM. The like results for `C[C@@H]1O[C@@H](O[C@@H]2[C@@H](O[C@@H]3O[C@@H](C)[C@H](O[C@@H]4OC[C@@H](O)[C@H](O)[C@H]4O)[C@@H](O[C@@H]4OC[C@](O)(CO)[C@H]4O)[C@H]3O)[C@H](OC(=O)[C@]34CCC(C)(C)C[C@H]3C3=CC[C@@H]5[C@@]6(C)C[C@H](O)[C@H](O[C@@H]7O[C@H](CO[C@@H]8OC[C@H](O)[C@H](O)[C@H]8O)[C@@H](O)[C@H](O)[C@H]7O)C(C)(C)[C@@H]6CC[C@@]5(C)[C@]3(C)CC4)OC[C@H]2O)[C@H](O)[C@H](O)[C@H]1O` were, in that order, > 50% and 42100 nM. Consider `C[C@@H]1O[C@@H](O[C@@H]2[C@@H](O)[C@H](O[C@@H]3[C@@H](O[C@@H]4OC[C@](O)(CO)[C@H]4O)[C@@H](O)[C@H](O[C@H]4[C@H](OC(=O)[C@]56CCC(C)(C)C[C@H]5C5=CC[C@@H]7[C@@]8(C)C[C@H](O)[C@H](O[C@@H]9O[C@H](CO[C@@H]%10OC[C@H](O)[C@H](O)[C@H]%10O)[C@@H](O)[C@H](O)[C@H]9O)C(C)(C)[C@@H]8CC[C@@]7(C)[C@]5(C)C[C@H]6O)OC[C@@H](O)[C@@H]4O)O[C@H]3C)OC[C@@H]2O)[C@H](O)[C@H](O)[C@H]1O`, for which the inhibition at 50 µM in series [3] was > 50%. Further, the IC50 in series [1] turned out to be 2700 nM. With `C[C@@H]1O[C@@H](O[C@H]2[C@H](OC(=O)[C@]34CCC(C)(C)C[C@H]3C3=CC[C@@H]5[C@@]6(C)C[C@H](O)[C@H](O[C@@H]7O[C@H](CO[C@@H]8OC[C@H](O)[C@H](O)[C@H]8O)[C@@H](O)[C@H](O)[C@H]7O)C(C)(C)[C@@H]6CC[C@@]5(C)[C@]3(C)CC4)OC[C@@H](O)[C@@H]2O)[C@H](O)[C@H](O[C@@H]2OC[C@](O)(CO)[C@H]2O)[C@H]1O[C@@H]1OC[C@@H](O)[C@H](O)[C@H]1O`, the IC50 in series [1] was > 50000 nM. Besides, the Activity result in series [2] was “Non-Toxic”.

Consider `C[C@@H]1C[C@H]2[C@@H]3CCC4=CC(=O)C=C[C@]4(C)[C@@]3(F)[C@@H](O)C[C@]2(C)[C@@]1(O)C(=O)CO` [DEXAMETHASONE], for which the IC50 in series [1] turned out to be 10 nM.

One may read the IC50 as the concentration that inhibits the measured activity by half. A word on the inhibition: it is how much of the control response was suppressed.
